Measurements taken from ChEMBL document CHEMBL1135690, “Benzodiazepine receptor ligands. 7. Synthesis and pharmacological evaluation of new 3-esters of the 8-chloropyrazolo[5,1-c][1,2,4]benzotriazine 5-oxide. 3-(2-Thienylmethoxycarbonyl) derivative: an anxioselective agent in rodents” (J Med Chem, 2002).

Columns and labels:
[1] = molecular target: T1, GABA-A receptor; alpha-1/beta-2/gamma-2 (Rattus norvegicus, UniProt P18508+P62813+P63138); test: (§1) Displacement of [3H]Ro-151788 from rat GABA-A receptor alpha-1-beta-2-gamma-2 subunits expressed in HEK293 cells; assay type: cell-based
[2] = Displacement of [3H]Ro-151788 from rat GABA-A receptor alpha-5-beta-3-gamma-2 subunits expressed in HEK293 cells; assay type: cell-based
In short: (§2)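 Recombinant rat GABA-A subtypes are stably expressed in HEK293 cells grown in MEM/EBSS with 10% FCS at 37 °C. Membranes are made in 10 mM potassium phosphate pH 7.4 and resuspended with 100 mM KCl. Incubation uses 1–2 nM [3H]Ro15-1788 with compound at 10^-9–10^-5 M (≥6 concentrations), 1 h at 4 °C. […] Ki comes from Cheng–Prusoff, n=5, in triplicate.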

[3] = Displacement of [3H]-Ro-15-1788 from rat GABA-A receptor alpha-2-beta-2-gamma-2 subunits expressed in HEK293 cells; assay type: cell-based; in short: as §2
[4] = molecular target: GABA A receptor alpha-3/beta-2/gamma-2 (Rattus norvegicus, UniProt P18508+P20236+P63138); test: Displacement of [3H]Ro-151788 from rat GABA-A receptor alpha-3-beta-2-gamma-2 subunits expressed in HEK293 cells; assay type: cell-based
Mus musculus [5] = test: Anxiolytic activity in mice using light-dark box and no. of transfers between compartments were reported at 100 mg/kg intraperitoneal dose; assay type: functional
Mus musculus [6] = test: Motor coordination of mouse as number of falls in 30 sec was reported after 100 mg/kg intraperitoneal dose using rotarod test; assay type: functional
In short: (§3)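 Male CD-1 mice are dosed po in 1% CMC (flumazenil ip). Falls from a rota rod turning at 24 rpm are counted over 30 s, 25 min after drug administration, and compared with vehicle-treated mice. Means ± SEM.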

Mus musculus [7] = test: Anxiolytic activity in mice using light-dark box and no. of transfers between compartments were reported at 30 mg/kg intraperitoneal dose; assay type: functional
Mus musculus [8] = test: Anxiolytic activity in mice using light-dark box and % time spent in light was reported at 30 mg/kg intraperitoneal dose; assay type: functional
Mus musculus [9] = test: Motor coordination of mouse as number of falls in 30 sec was reported after 30 mg/kg intraperitoneal dose using rotarod test; assay type: functional; in short: as §3
Mus musculus [10] = test: Anxiolytic activity in mice using light-dark box and % time spent in light was reported at 100 mg/kg intraperitoneal dose; assay type: functional
Mus musculus [11] = test: Percent anticonvulsant activity against pentylenetetrazole (PTZ)-induced attacks at 30 mg/kg intraperitoneal dose.; assay type: functional
Mus musculus [12] = test: Percent anticonvulsant activity against pentylenetetrazole (PTZ)-induced attacks at 100 mg/kg intraperitoneal dose.; assay type: functional
Mus musculus [13] = test: Anxiolytic activity in mice using light-dark box and % time spent in light was reported at 30 mg/kg peroral dose; assay type: functional; conditions: route oral
In short: (§4)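 Male CD-1 mice (22–24 g) given drug po in 1% carboxymethylcellulose (10 mL/kg). Each mouse placed in the centre of the lighted area facing away from the dark compartment and allowed to explore for 5 min; time spent in the illuminated side and number of transfers between compartments recorded. Tests run between 10:00 and 15:00.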

Mus musculus [14] = test: Motor coordination of mouse as number of falls in 30 sec was reported after 1 mg/kg peroral dose using rotarod test; assay type: functional; conditions: route oral; in short: as §3
Mus musculus [15] = test: Percent anticonvulsant activity against pentylenetetrazole (PTZ)-induced attacks at 100 mg/kg peroral dose; assay type: functional; conditions: route oral
In short: (§5)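 Male CD-1 mice dosed po in 1% carboxymethylcellulose, 30 min before PTZ (90 mg/kg sc, in 0.9% saline). Occurrence of clonic generalized convulsions noted over 30 min; χ² analysis vs control mice.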

[16] = molecular target: GABA-A receptor; anion channel; set-up: species or system Bos taurus
Mus musculus [17] = test: Anxiolytic activity in mice using light-dark box and % time spent in light was reported at 3 mg/kg peroral dose; assay type: functional; conditions: route oral; in short: as §4
Mus musculus [18] = test: Anxiolytic activity in mice using light-dark box and % time spent in light was reported at 10 mg/kg peroral dose; assay type: functional; conditions: route oral; in short: as §4
Mus musculus [19] = test: Motor coordination of mouse as number of falls in 30 sec was reported after 30 mg/kg peroral dose using rotarod test; assay type: functional; conditions: route oral
In short: (§6)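 Male CD-1 mice dosed po (suspension in 1% carboxymethylcellulose, 10 mL/kg). Rota rod turning at 24 rpm; falls from the rod counted over 30 s, 25 min after drug administration.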

Mus musculus [20] = test: Percent anticonvulsant activity against pentylenetetrazole (PTZ)-induced attacks at 30 mg/kg peroral dose; assay type: functional; conditions: route oral; in short: as §5
Mus musculus [21] = test: Percent anticonvulsant activity against pentylenetetrazole (PTZ)-induced attacks at 10 mg/kg peroral dose; assay type: functional; conditions: route oral; in short: as §5
Mus musculus [22] = test: Anxiolytic activity in mice using light-dark box and % time spent in light was reported at 1 mg/kg peroral dose; assay type: functional; conditions: route oral
In short: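 Light-dark box in male CD-1 mice. Ligands are given po in 1% CMC, flumazenil ip. Each mouse is placed in the centre of the lit area facing away from the dark one and explores for 5 min. Time in the illuminated side and number of transfers between compartments are recorded. Means ± SEM.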

[23] = Anticonvulsant activity electroshock induced convulsions and % lethality obtained at dose of 30 mg/kg; assay type: organism-based; set-up: dose 30 mg/kg; conditions: mouse, in vivo, read-out: Lethality
In short: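 Male CD-1 mice (22–24 g), groups of 10–16, dosed po in 1% carboxymethylcellulose at 10 mL/kg. Electroshock (40 mA, 0.2 s, 50 Hz) applied to the corneas 30 min after dosing. End point is tonic hind limb extension; % protection and % lethality are recorded against vehicle-treated mice (χ2 analysis).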

Mus musculus [24] = test: Motor coordination of mouse as number of falls in 30 sec was reported after 10 mg/kg peroral dose using rotarod test; assay type: functional; conditions: route oral; in short: as §3
Mus musculus [25] = test: Percent anticonvulsant activity against pentylenetetrazole (PTZ)-induced attacks at 1 mg/kg peroral dose; assay type: functional; conditions: route oral
In short: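 Male CD-1 mice are dosed po in 1% CMC (flumazenil ip). PTZ (90 mg/kg sc, in 0.9% saline) is injected 30 min later. Clonic generalized convulsions are scored over 30 min, with % protection compared with controls by χ2 analysis.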

Mus musculus [26] = test: Motor coordination of mouse as number of falls in 30 sec was reported after 3 mg/kg peroral dose using rotarod test; assay type: functional; conditions: route oral; in short: as §6
Mus musculus [27] = test: Anxiolytic activity in mice using light-dark box and no. of transfers between compartments were reported at 10 mg/kg peroral dose; assay type: functional; conditions: route oral; in short: as §4
Mus musculus [28] = test: Anxiolytic activity in mice using light-dark box and no. of transfers between compartments were reported at 100 mg/kg peroral dose; assay type: functional; conditions: route oral; in short: as §4
Mus musculus [29] = test: Motor coordination of mouse as number of falls in 30 sec was reported after 100 mg/kg peroral dose using rotarod test; assay type: functional; conditions: route oral; in short: as §6
Mus musculus [30] = test: Anxiolytic activity in mice using light-dark box and % time spent in light was reported at 100 mg/kg peroral dose; assay type: functional; conditions: route oral; in short: as §4
Mus musculus [31] = test: Anticonvulsant activity electroshock induced convulsions in hind limb of mice at a dose of 30 mg/kg; assay type: functional, Hindlimb
In short: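 Male CD-1 mice (22–24 g); oral dosing as suspension in 1% carboxymethylcellulose (10 mL/kg), 30 min before corneal electroshock (40 mA, 0.2 s, 50 Hz). Groups of 10–16 mice; end point tonic hind limb extension; lethality also recorded; χ² analysis vs CMC-treated mice.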

Mus musculus [32] = test: Anxiolytic activity in mice using light-dark box and no. of transfers between compartments were reported at 1 mg/kg peroral dose; assay type: functional; conditions: route oral; in short: as §4
Mus musculus [33] = test: Anxiolytic activity in mice using light-dark box and no. of transfers between compartments were reported at 3 mg/kg peroral dose; assay type: functional; conditions: route oral; in short: as §4
Mus musculus [34] = test: Anxiolytic activity in mice using light-dark box and no. of transfers between compartments were reported at 30 mg/kg peroral dose; assay type: functional; conditions: route oral; in short: as §4
Mus musculus [35] = test: Percent anticonvulsant activity against pentylenetetrazole (PTZ)-induced attacks at 3 mg/kg peroral dose; assay type: functional; conditions: route oral; in short: as §5
[36] = molecular target: T1, GABA-A receptor; alpha-1/beta-2/gamma-2; test: as §1; assay type: cell-based; remark: listed apart in the source
In short: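 Membranes from HEK293 cells stably expressing recombinant rat GABA-A subtypes, homogenized in 10 mM potassium phosphate pH 7.4 and resuspended with 100 mM KCl. Incubation with 1–2 nM [3H]Ro15-1788 and test compound (10^-9–10^-5 M, at least six concentrations; DMSO ≤1%) for 1 h at 4 °C to equilibrium.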

T1 sequence (P18508 whole entry): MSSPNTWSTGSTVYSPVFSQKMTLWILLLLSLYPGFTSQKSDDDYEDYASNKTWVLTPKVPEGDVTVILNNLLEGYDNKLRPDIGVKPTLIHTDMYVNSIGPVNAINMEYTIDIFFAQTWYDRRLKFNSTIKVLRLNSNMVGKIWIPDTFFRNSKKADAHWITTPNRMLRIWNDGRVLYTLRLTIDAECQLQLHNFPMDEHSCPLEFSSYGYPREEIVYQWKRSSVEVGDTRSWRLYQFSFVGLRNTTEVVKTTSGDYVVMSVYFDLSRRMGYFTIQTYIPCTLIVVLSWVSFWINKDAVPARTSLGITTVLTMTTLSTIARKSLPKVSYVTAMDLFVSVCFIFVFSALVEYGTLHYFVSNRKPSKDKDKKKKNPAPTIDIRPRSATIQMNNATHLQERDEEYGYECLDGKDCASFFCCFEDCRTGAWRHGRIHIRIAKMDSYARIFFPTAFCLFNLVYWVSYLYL
T1 sequence (P62813 whole entry): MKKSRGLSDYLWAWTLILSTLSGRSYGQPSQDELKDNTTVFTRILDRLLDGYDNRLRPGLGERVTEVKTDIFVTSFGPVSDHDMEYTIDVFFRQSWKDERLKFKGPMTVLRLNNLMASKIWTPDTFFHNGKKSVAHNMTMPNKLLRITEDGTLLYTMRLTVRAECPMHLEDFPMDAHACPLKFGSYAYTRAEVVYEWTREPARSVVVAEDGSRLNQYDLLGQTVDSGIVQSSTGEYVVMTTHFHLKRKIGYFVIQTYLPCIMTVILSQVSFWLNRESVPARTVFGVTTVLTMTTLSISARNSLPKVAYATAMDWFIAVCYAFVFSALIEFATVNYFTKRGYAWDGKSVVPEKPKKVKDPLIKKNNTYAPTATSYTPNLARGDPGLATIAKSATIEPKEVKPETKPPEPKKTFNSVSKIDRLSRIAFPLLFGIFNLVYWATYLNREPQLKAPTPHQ
T1 sequence (P63138 whole entry): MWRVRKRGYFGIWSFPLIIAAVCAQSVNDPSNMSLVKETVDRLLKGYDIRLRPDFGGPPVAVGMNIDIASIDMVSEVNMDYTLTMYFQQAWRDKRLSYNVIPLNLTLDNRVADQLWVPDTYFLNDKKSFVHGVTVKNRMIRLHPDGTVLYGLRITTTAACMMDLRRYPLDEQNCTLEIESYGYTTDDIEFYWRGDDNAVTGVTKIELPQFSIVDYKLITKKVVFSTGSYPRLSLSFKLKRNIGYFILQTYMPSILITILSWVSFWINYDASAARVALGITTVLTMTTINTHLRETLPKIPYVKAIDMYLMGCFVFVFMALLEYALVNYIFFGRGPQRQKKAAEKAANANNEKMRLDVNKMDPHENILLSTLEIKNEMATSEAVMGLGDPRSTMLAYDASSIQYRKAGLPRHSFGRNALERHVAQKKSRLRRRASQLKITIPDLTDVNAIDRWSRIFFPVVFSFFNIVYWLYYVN
Chain of GABA A receptor alpha-3/beta-2/gamma-2 (P18508 whole entry): as the sequence (P18508 whole entry) above
Chain of GABA A receptor alpha-3/beta-2/gamma-2 (P20236 whole entry): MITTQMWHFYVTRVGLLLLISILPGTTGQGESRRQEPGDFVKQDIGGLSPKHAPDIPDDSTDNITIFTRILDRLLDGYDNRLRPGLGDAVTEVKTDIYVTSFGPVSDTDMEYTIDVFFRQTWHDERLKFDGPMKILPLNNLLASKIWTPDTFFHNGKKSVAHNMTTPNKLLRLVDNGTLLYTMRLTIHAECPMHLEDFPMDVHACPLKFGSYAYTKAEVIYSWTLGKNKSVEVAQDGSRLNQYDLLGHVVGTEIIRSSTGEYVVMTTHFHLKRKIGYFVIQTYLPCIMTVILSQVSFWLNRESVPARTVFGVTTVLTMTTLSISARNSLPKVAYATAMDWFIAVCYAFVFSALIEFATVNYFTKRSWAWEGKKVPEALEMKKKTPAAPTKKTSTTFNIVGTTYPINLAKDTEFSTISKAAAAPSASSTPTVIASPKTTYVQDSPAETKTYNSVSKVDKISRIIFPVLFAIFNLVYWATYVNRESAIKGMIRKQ
Chain of GABA A receptor alpha-3/beta-2/gamma-2 (P63138 whole entry): as the sequence (P63138 whole entry) above

## [O-][n+]1nc2c(-c3ccsc3)cnn2c2cc(Cl)ccc21
[1]
  Ki: 4.1 nM
[2]
  Ki: 18 nM
[3]
  Ki: 12 nM
[4]
  Ki: 33 nM

## CCOC(=O)c1ncn2c1CN(C)C(=O)c1cc(F)ccc1-2 [FLUMAZENIL]
Mus musculus [5]
  No. of transfers: 15.2
Mus musculus [6]
  No. of falls: 0.4
Mus musculus [7]
  No. of transfers: 11.8
Mus musculus [8]
  Activity: 90.36%
Mus musculus [9]
  No. of falls: 0.33
Mus musculus [10]
  Activity: 119%
Mus musculus [11]
  Activity: 11.1%
Mus musculus [12]
  Activity: 5.3%

## O=C(OCc1cccs1)c1cnn2c1n[n+]([O-])c1ccc(Cl)cc12
Mus musculus [13]
  Activity: 144.3%
Mus musculus [14]
  No. of falls: 0.1
Mus musculus [15]
  Activity: 20%
[16]
  Ki: 6.8 nM
[2]
  Ki: 8.6 nM
Mus musculus [17]
  Activity: 170.8%
Mus musculus [18]
  Activity: 155.1%
Mus musculus [19]
  No. of falls: 0.1
[3]
  Ki: 26 nM
Mus musculus [20]
  Activity: 40%
Mus musculus [21]
  Activity: 15.38%
Mus musculus [22]
  Activity: 12.89%
[23]
  mortality: 40%
Mus musculus [24]
  No. of falls: 0.15
Mus musculus [25]
  Activity: 20%
Mus musculus [26]
  No. of falls: 0.1
Mus musculus [27]
  No. of transfers: 16.6
Mus musculus [28]
  No. of transfers: 14.6
Mus musculus [29]
  No. of falls: 0
Mus musculus [30]
  Activity: 157.1%
Mus musculus [31]
  Activity: 0%
Mus musculus [32]
  No. of transfers: 21.1
Mus musculus [33]
  No. of transfers: 15.6
Mus musculus [34]
  No. of transfers: 20.5
Mus musculus [35]
  Activity: 0%
[4]
  Ki: 12 nM
[36]
  Ki: 3 nM
